From ChEMBL document CHEMBL1151428, “Capability of 11 antipneumococcal antibiotics to select for resistance by multistep and single-step methodologies” (2007)
Converted amounts (≈) assume the structure as drawn.

Experiments:
Format in all cases: functional
Streptococcus pneumoniae [1] = test: Antimicrobial activity against drug-resistant Streptococcus pneumoniae isolate 24 by NCCLS M7-A7 method
Streptococcus pneumoniae [2] = test: Antimicrobial activity against drug-resistant Streptococcus pneumoniae isolate 1077 after 29 passages by multi-step resistance selection technique
Outline: (§1)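 Daily serial passage in subinhibitory drug levels in 1 ml cation-adjusted Mueller-Hinton broth with 5% lysed horse blood; fresh broth for tigecycline. Each day, 10 μl were taken from the tube one to two dilutions below the MIC whose turbidity matched the growth control, and used to set the next MIC. […] MIC by macrodilution.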

Streptococcus pneumoniae [3] = test: Antimicrobial activity against drug-resistant Streptococcus pneumoniae isolate 3676 by NCCLS M7-A7 method
Streptococcus pneumoniae [4] = test: Antimicrobial activity against drug-resistant Streptococcus pneumoniae isolate 1076 after 35 passages with moxifloxacin measured after 10 antibiotic-free subculture by multi-step resistance selection technique
Outline: (§2)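 Mutants selected by daily broth passage in subinhibitory drug in cation-adjusted Mueller-Hinton broth with 5% lysed horse blood. Stability was tested by 10 daily passages on blood agar without antibiotic, then macrodilution MIC.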

Streptococcus pneumoniae [5] = test: Antimicrobial activity against drug-resistant Streptococcus pneumoniae isolate 3243 after 33 passages with azithromycin measured after 10 antibiotic-free subculture by multi-step resistance selection technique; outline: as §2
Streptococcus pneumoniae [6] = test: Antimicrobial activity against drug-resistant Streptococcus pneumoniae isolate 37 by NCCLS M7-A7 method
Streptococcus pneumoniae [7] = test: Antimicrobial activity against drug-resistant Streptococcus pneumoniae isolate 3274 by NCCLS M7-A7 method
Streptococcus pneumoniae [8] = test: Antimicrobial activity against drug-resistant Streptococcus pneumoniae isolate 1077 by NCCLS M7-A7 method
Streptococcus pneumoniae [9] = test: Antimicrobial activity against drug-resistant Streptococcus pneumoniae isolate 3009 after 21 passages with gemifloxacin measured after 10 antibiotic-free subculture by multi-step resistance selection technique; outline: as §2
Streptococcus pneumoniae [10] = test: Antimicrobial activity against drug-resistant Streptococcus pneumoniae isolate 3413 by NCCLS M7-A7 method
Streptococcus pneumoniae [11] = test: Antimicrobial activity against drug-resistant Streptococcus pneumoniae isolate 1076 after 14 passages with Telithromycin measured after 10 antibiotic-free subculture by multi-step resistance selection technique; outline: as §2
Streptococcus pneumoniae [12] = test: Antimicrobial activity against drug-resistant Streptococcus pneumoniae isolate 1635 after 14 passages by multi-step resistance selection technique; outline: as §1
Streptococcus pneumoniae [13] = test: Antimicrobial activity against drug-resistant Streptococcus pneumoniae isolate 1077 after 49 passages with clindamycin measured after 10 antibiotic-free subculture by multi-step resistance selection technique
Streptococcus pneumoniae [14] = test: Antimicrobial activity against drug-resistant Streptococcus pneumoniae isolate 3274 after 48 passages with Telithromycin measured after 10 antibiotic-free subculture by multi-step resistance selection technique; outline: as §2
Streptococcus pneumoniae [15] = test: Antimicrobial activity against drug-resistant Streptococcus pneumoniae isolate 37 after 14 passages with Telithromycin measured after 10 antibiotic-free subculture by multi-step resistance selection technique
Streptococcus pneumoniae [16] = test: Antimicrobial activity against drug-resistant Streptococcus pneumoniae isolate 3665 by NCCLS M7-A7 method
Streptococcus pneumoniae [17] = test: Antimicrobial activity against drug-resistant Streptococcus pneumoniae isolate 3665 after 14 passages with Telithromycin measured after 10 antibiotic-free subculture by multi-step resistance selection technique
Streptococcus pneumoniae [18] = test: Antimicrobial activity against drug-resistant Streptococcus pneumoniae isolate 3243 after 41 passages with clarithromycin measured after 10 antibiotic-free subculture by multi-step resistance selection technique
Streptococcus pneumoniae [19] = test: Antimicrobial activity against drug-resistant Streptococcus pneumoniae isolate 3009 after 18 passages with levofloxacin measured after 10 antibiotic-free subculture by multi-step resistance selection technique; outline: as §2
Streptococcus pneumoniae [20] = test: Antimicrobial activity against drug-resistant Streptococcus pneumoniae isolate 3665 after 38 passages with moxifloxacin measured after 10 antibiotic-free subculture by multi-step resistance selection technique
Streptococcus pneumoniae [21] = test: Antimicrobial activity against drug-resistant Streptococcus pneumoniae isolate 1635 after 49 passages with clarithromycin measured after 10 antibiotic-free subculture by multi-step resistance selection technique
Streptococcus pneumoniae [22] = test: Antimicrobial activity against drug-resistant Streptococcus pneumoniae isolate 3665 after 26 passages with clarithromycin measured after 10 antibiotic-free subculture by multi-step resistance selection technique
Streptococcus pneumoniae [23] = test: Antimicrobial activity against drug-resistant Streptococcus pneumoniae isolate 1077 after 29 passages with azithromycin measured after 10 antibiotic-free subculture by multi-step resistance selection technique; outline: as §2
Streptococcus pneumoniae [24] = test: Antimicrobial activity against drug-resistant Streptococcus pneumoniae isolate 3676 after 44 passages with clarithromycin measured after 10 antibiotic-free subculture by multi-step resistance selection technique
Streptococcus pneumoniae [25] = test: Antimicrobial activity against drug-resistant Streptococcus pneumoniae isolate 1635 after 14 passages with azithromycin measured after 10 antibiotic-free subculture by multi-step resistance selection technique; outline: as §2
Streptococcus pneumoniae [26] = test: Antimicrobial activity against drug-resistant Streptococcus pneumoniae isolate 3676 after 50 passages by multi-step resistance selection technique
Outline: (§3)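 Daily serial passage in broth at subinhibitory drug levels: 1 ml cation-adjusted Mueller-Hinton broth with 5% lysed horse blood; fresh broth for tigecycline. Each day 10 μl inoculum taken from the tube one to two dilutions below MIC matching growth-control turbidity, used to set next MIC. Continued until ≥8-fold MIC rise, minimum 14, maximum 50 passages; MIC read by macrodilution.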

Streptococcus pneumoniae [27] = test: Antimicrobial activity against drug-resistant Streptococcus pneumoniae isolate 3243 after 33 passages by multi-step resistance selection technique; outline: as §1
Streptococcus pneumoniae [28] = test: Antimicrobial activity against drug-resistant Streptococcus pneumoniae isolate 3413 after 30 passages with Telithromycin measured after 10 antibiotic-free subculture by multi-step resistance selection technique; outline: as §2
Streptococcus pneumoniae [29] = test: Antimicrobial activity against drug-resistant Streptococcus pneumoniae isolate 24 after 14 passages with Telithromycin measured after 10 antibiotic-free subculture by multi-step resistance selection technique; outline: as §2
Streptococcus pneumoniae [30] = test: Antimicrobial activity against drug-resistant Streptococcus pneumoniae isolate 3274 after 50 passages by multi-step resistance selection technique
Outline: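 Daily serial passage in subinhibitory drug levels in 1 ml cation-adjusted Mueller-Hinton broth with 5% lysed horse blood; fresh broth for tigecycline. Each day, 10 μl were taken from the tube one to two dilutions below the MIC whose turbidity matched the growth control, and used to set the next MIC. MIC by macrodilution.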

Streptococcus pneumoniae [31] = test: Antimicrobial activity against drug-resistant Streptococcus pneumoniae isolate 3243 by NCCLS M7-A7 method
Streptococcus pneumoniae [32] = test: Antimicrobial activity against drug-resistant Streptococcus pneumoniae isolate 3676 after 50 passages with moxifloxacin measured after 10 antibiotic-free subculture by multi-step resistance selection technique
Streptococcus pneumoniae [33] = test: Antimicrobial activity against drug-resistant Streptococcus pneumoniae isolate 3009 after 19 passages with moxifloxacin measured after 10 antibiotic-free subculture by multi-step resistance selection technique; outline: as §2
Streptococcus pneumoniae [34] = test: Antimicrobial activity against drug-resistant Streptococcus pneumoniae isolate 2527 after 20 passages by multi-step resistance selection technique
Streptococcus pneumoniae [35] = test: Antimicrobial activity against drug-resistant Streptococcus pneumoniae isolate 1076 by NCCLS M7-A7 method
Streptococcus pneumoniae [36] = test: Antimicrobial activity against drug-resistant Streptococcus pneumoniae isolate 3676 after 14 passages with Telithromycin measured after 10 antibiotic-free subculture by multi-step resistance selection technique
Streptococcus pneumoniae [37] = test: Antimicrobial activity against drug-resistant Streptococcus pneumoniae isolate 1635 by NCCLS M7-A7 method
Streptococcus pneumoniae [38] = test: Antimicrobial activity against drug-resistant Streptococcus pneumoniae isolate 3665 after 50 passages by multi-step resistance selection technique; outline: as §3
Streptococcus pneumoniae [39] = test: Antimicrobial activity against drug-resistant Streptococcus pneumoniae isolate 3243 after 20 passages with moxifloxacin measured after 10 antibiotic-free subculture by multi-step resistance selection technique; outline: as §2
Streptococcus pneumoniae [40] = test: Antimicrobial activity against drug-resistant Streptococcus pneumoniae isolate 1635 after 14 passages with clindamycin measured after 10 antibiotic-free subculture by multi-step resistance selection technique
Streptococcus pneumoniae [41] = test: Antimicrobial activity against drug-resistant Streptococcus pneumoniae isolate 24 after 50 passages with moxifloxacin measured after 10 antibiotic-free subculture by multi-step resistance selection technique; outline: as §2
Streptococcus pneumoniae [42] = test: Antimicrobial activity against drug-resistant Streptococcus pneumoniae isolate 3243 after 29 passages with Telithromycin measured after 10 antibiotic-free subculture by multi-step resistance selection technique; outline: as §2
Streptococcus pneumoniae [43] = test: Antimicrobial activity against drug-resistant Streptococcus pneumoniae isolate 3009 by NCCLS M7-A7 method
Streptococcus pneumoniae [44] = test: Antimicrobial activity against drug-resistant Streptococcus pneumoniae isolate 2527 after 20 passages with azithromycin measured after 10 antibiotic-free subculture by multi-step resistance selection technique; outline: as §2
Streptococcus pneumoniae [45] = test: Antimicrobial activity against drug-resistant Streptococcus pneumoniae isolate 3009 after 25 passages with clarithromycin measured after 10 antibiotic-free subculture by multi-step resistance selection technique
Streptococcus pneumoniae [46] = test: Antimicrobial activity against drug-resistant Streptococcus pneumoniae isolate 2527 by NCCLS M7-A7 method
Streptococcus pneumoniae [47] = test: Antimicrobial activity against drug-resistant Streptococcus pneumoniae isolate 2527 after 14 passages with gemifloxacin measured after 10 antibiotic-free subculture by multi-step resistance selection technique; outline: as §2
Streptococcus pneumoniae [48] = test: Antimicrobial activity against drug-resistant Streptococcus pneumoniae isolate 1077 after 15 passages with Telithromycin measured after 10 antibiotic-free subculture by multi-step resistance selection technique; outline: as §2

CC[C@H]1OC(=O)[C@H](C)[C@@H](O[C@H]2C[C@@](C)(OC)[C@@H](O)[C@H](C)O2)[C@H](C)[C@@H](O[C@@H]2O[C@H](C)C[C@H](N(C)C)[C@H]2O)[C@](C)(O)C[C@@H](C)CN(C)[C@H](C)[C@@H](O)[C@]1(C)O [AZITHROMYCIN]
MIC (Streptococcus pneumoniae [1]): > 64 mg/L
MIC (Streptococcus pneumoniae [2]): > 64 mg/L
MIC (Streptococcus pneumoniae [3]): 4 mg/L (≈ 5.34 µM)
MIC (Streptococcus pneumoniae [4]): > 64 mg/L
MIC (Streptococcus pneumoniae [5]): 0.5 mg/L (≈ 0.668 µM)
MIC (Streptococcus pneumoniae [6]): > 64 mg/L
MIC (Streptococcus pneumoniae [7]): 0.008 mg/L (≈ 0.0107 µM)
MIC (Streptococcus pneumoniae [8]): 0.03 mg/L (≈ 0.0401 µM)
MIC (Streptococcus pneumoniae [9]): > 64 mg/L
MIC (Streptococcus pneumoniae [10]): > 64 mg/L
MIC (Streptococcus pneumoniae [11]): > 64 mg/L
MIC (Streptococcus pneumoniae [12]): > 64 mg/L
MIC (Streptococcus pneumoniae [13]): > 64 mg/L
MIC (Streptococcus pneumoniae [14]): 1 mg/L (≈ 1.34 µM)
MIC (Streptococcus pneumoniae [15]): > 64 mg/L
MIC (Streptococcus pneumoniae [16]): 8 mg/L (≈ 10.7 µM)
MIC (Streptococcus pneumoniae [17]): 4 mg/L (≈ 5.34 µM)
MIC (Streptococcus pneumoniae [18]): 1 mg/L (≈ 1.34 µM)
MIC (Streptococcus pneumoniae [19]): > 64 mg/L
MIC (Streptococcus pneumoniae [20]): 8 mg/L (≈ 10.7 µM)
MIC (Streptococcus pneumoniae [21]): > 64 mg/L
MIC (Streptococcus pneumoniae [22]): 8 mg/L (≈ 10.7 µM)
MIC (Streptococcus pneumoniae [23]): > 64 mg/L
MIC (Streptococcus pneumoniae [24]): 16 mg/L (≈ 21.4 µM)
MIC (Streptococcus pneumoniae [25]): > 64 mg/L
MIC (Streptococcus pneumoniae [26]): 8 mg/L (≈ 10.7 µM)
MIC (Streptococcus pneumoniae [27]): 0.25 mg/L (≈ 0.334 µM)
MIC (Streptococcus pneumoniae [28]): > 64 mg/L
MIC (Streptococcus pneumoniae [29]): > 64 mg/L
MIC (Streptococcus pneumoniae [30]): 0.008 mg/L (≈ 0.0107 µM)
MIC (Streptococcus pneumoniae [31]): 0.03 mg/L (≈ 0.0401 µM)
MIC (Streptococcus pneumoniae [32]): 4 mg/L (≈ 5.34 µM)
MIC (Streptococcus pneumoniae [33]): > 64 mg/L
MIC (Streptococcus pneumoniae [34]): 4 mg/L (≈ 5.34 µM)
MIC (Streptococcus pneumoniae [35]): > 64 mg/L
MIC (Streptococcus pneumoniae [36]): 2 mg/L (≈ 2.67 µM)
MIC (Streptococcus pneumoniae [37]): 2 mg/L (≈ 2.67 µM)
MIC (Streptococcus pneumoniae [38]): 16 mg/L (≈ 21.4 µM)
MIC (Streptococcus pneumoniae [39]): 0.016 mg/L (≈ 0.0214 µM)
MIC (Streptococcus pneumoniae [40]): 4 mg/L (≈ 5.34 µM)
MIC (Streptococcus pneumoniae [41]): > 64 mg/L
MIC (Streptococcus pneumoniae [42]): > 64 mg/L
MIC (Streptococcus pneumoniae [43]): > 64 mg/L
MIC (Streptococcus pneumoniae [44]): 4 mg/L (≈ 5.34 µM)
MIC (Streptococcus pneumoniae [45]): > 64 mg/L
MIC (Streptococcus pneumoniae [46]): 0.016 mg/L (≈ 0.0214 µM)
MIC (Streptococcus pneumoniae [47]): 0.03 mg/L (≈ 0.0401 µM)
MIC (Streptococcus pneumoniae [48]): > 64 mg/L
